Experimental data from ChEMBL document CHEMBL3227941, “3-Substituted adenines. In vitro enzyme inhibition and antiviral activity” (J Med Chem, 1979).
Calls of active or inactive are those of the source. The calls are words filed in the database; no cut-off is given here.

Key:
[1] = target: T1, Dopamine beta-hydroxylase (Bos taurus, UniProt P15101); assay: Inhibition of bovine adrenal medullae dopamine-beta-hydroxylase; design: species or system Adrenal medulla; conditions: read-out: I50 (converted)
T1 sequence (P15101 whole entry): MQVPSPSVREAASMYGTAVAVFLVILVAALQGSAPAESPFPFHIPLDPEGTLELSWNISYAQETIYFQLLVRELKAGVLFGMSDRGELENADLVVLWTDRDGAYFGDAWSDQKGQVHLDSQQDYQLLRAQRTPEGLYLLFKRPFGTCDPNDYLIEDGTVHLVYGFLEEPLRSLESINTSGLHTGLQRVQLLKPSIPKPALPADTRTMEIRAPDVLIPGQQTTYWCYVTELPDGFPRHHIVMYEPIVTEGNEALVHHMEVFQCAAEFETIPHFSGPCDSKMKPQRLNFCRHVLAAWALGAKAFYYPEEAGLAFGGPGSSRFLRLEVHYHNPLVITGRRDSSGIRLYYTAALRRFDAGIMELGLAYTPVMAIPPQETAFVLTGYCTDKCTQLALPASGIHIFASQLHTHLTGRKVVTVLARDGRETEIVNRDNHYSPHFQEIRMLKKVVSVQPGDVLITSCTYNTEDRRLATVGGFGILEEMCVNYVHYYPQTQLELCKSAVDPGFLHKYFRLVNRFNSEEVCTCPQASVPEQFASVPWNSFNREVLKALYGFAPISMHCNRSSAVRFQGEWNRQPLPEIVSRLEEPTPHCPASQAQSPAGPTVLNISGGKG

[2] = Cytotoxicity against Vaccinia virus infected African green monkey BSC1 cells at 100 ug/ml; type: cell-based; conditions: chlorocebus aethiops, bsc-1
Human alphaherpesvirus 1 [3] = assay: Antiviral activity against HSV1 infected in African green monkey BSC-1 cells assessed as inhibition of virus multiplication at 50 ug/ml after 96 hrs by plaque reduction assay; type: functional; conditions: Human alphaherpesvirus 1, BSC-1, 96 h
Human alphaherpesvirus 1 [4] = assay: Antiviral activity against HSV1 infected in African green monkey BSC-1 cells assessed as inhibition of virus multiplication at 25 ug/ml after 96 hrs by plaque reduction assay; type: functional; conditions: Human alphaherpesvirus 1, BSC-1, 96 h
Human alphaherpesvirus 1 [5] = assay: Antiviral activity against HSV1 infected in African green monkey BSC-1 cells assessed as inhibition of virus multiplication at 12 ug/ml after 96 hrs by plaque reduction assay; type: functional; conditions: Human alphaherpesvirus 1, BSC-1, 96 h
Human alphaherpesvirus 1 [6] = assay: Antiviral activity against HSV1 infected in African green monkey BSC-1 cells assessed as inhibition of virus multiplication at 6 ug/ml after 96 hrs by plaque reduction assay; type: functional; conditions: Human alphaherpesvirus 1, BSC-1, 96 h
Vaccinia virus [7] = assay: Antiviral activity against Vaccinia virus infected in African green monkey BSC-1 cells assessed as inhibition of virus multiplication at 50 ug/ml after 96 hrs by plaque reduction assay; type: functional; conditions: Orthopoxvirus vaccinia, BSC-1, 96 h
Vaccinia virus [8] = assay: Antiviral activity against Vaccinia virus infected in African green monkey BSC-1 cells assessed as inhibition of virus multiplication at 25 ug/ml after 96 hrs by plaque reduction assay; type: functional; conditions: Orthopoxvirus vaccinia, BSC-1, 96 h
Vaccinia virus [9] = assay: Antiviral activity against Vaccinia virus infected in African green monkey BSC-1 cells assessed as inhibition of virus multiplication at 12 ug/ml after 96 hrs by plaque reduction assay; type: functional; conditions: Orthopoxvirus vaccinia, BSC-1, 96 h
[10] = Cytotoxicity against HSV1 infected African green monkey BSC1 cells at 50 ug/ml; type: cell-based; conditions: chlorocebus aethiops, bsc-1
[11] = Cytotoxicity against HSV1 infected African green monkey BSC1 cells at 25 ug/ml; type: cell-based; conditions: chlorocebus aethiops, bsc-1
[12] = Cytotoxicity against Vaccinia virus infected African green monkey BSC1 cells at 50 ug/ml; type: cell-based; conditions: chlorocebus aethiops, bsc-1
[13] = Cytotoxicity against Vaccinia virus infected African green monkey BSC1 cells at 25 ug/ml; type: cell-based; conditions: chlorocebus aethiops, bsc-1
Vaccinia virus [14] = assay: Antiviral activity against Vaccinia virus infected in African green monkey BSC-1 cells assessed as inhibition of virus multiplication at 6 ug/ml after 96 hrs by plaque reduction assay; type: functional; conditions: Orthopoxvirus vaccinia, BSC-1, 96 h
Vaccinia virus [15] = assay: Antiviral activity against Vaccinia virus infected in African green monkey BSC-1 cells assessed as inhibition of virus multiplication at 3 ug/ml after 96 hrs by plaque reduction assay; type: functional; conditions: Orthopoxvirus vaccinia, BSC-1, 96 h
Vaccinia virus [16] = assay: Antiviral activity against Vaccinia virus infected in African green monkey BSC-1 cells assessed as inhibition of virus multiplication at 100 ug/ml after 96 hrs by plaque reduction assay; type: functional; conditions: Orthopoxvirus vaccinia, BSC-1, 96 h
Vaccinia virus [17] = assay: Antiviral activity against Vaccinia virus infected in mouse assessed as assessed as protection against viral infection; type: functional, organism-based; conditions: Orthopoxvirus vaccinia
[18] = system: Transmissible gastroenteritis virus; assay: Antiviral activity against Transmissible gastroenteritis virus infected in pig at 25 mg/animal administered 3 times per day; type: functional, organism-based
How it was run: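 Piglets weighing 4-5 lb dosed at 25 mg/pig three times daily and challenged with virus. Weight and survival monitored against untreated controls over 72 h.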

Sus scrofa = assay: Toxicity in Transmissible gastroenteritis virus infected pig at 25 mg/animal administered 3 times per day; type: organism-based; conditions: in vivo
How it was run: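 Piglets (4-5 lb), four per treated group with two untreated controls, were given 25 mg/pig three times a day and challenged with virus. Body weight was followed from 24 h after challenge through 48 h, and animals were watched for signs of illness and for deaths.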

Human alphaherpesvirus 1 [19] = assay: Antiviral activity against HSV1 infected in mouse assessed as assessed as protection against viral infection; type: functional, organism-based

SMILES | IC50 [1] [µM] | Activity [2] | inhibition at 50 µg/mL (Human alphaherpesvirus 1 [3]) [%] | inhibition at 25 µg/mL (Human alphaherpesvirus 1 [4]) [%] | inhibition at 12 µg/mL (Human alphaherpesvirus 1 [5]) [%] | inhibition at 6 µg/mL (Human alphaherpesvirus 1 [6]) [%] | inhibition at 50 µg/mL (Vaccinia virus [7]) [%] | inhibition at 25 µg/mL (Vaccinia virus [8]) [%] | inhibition at 12 µg/mL (Vaccinia virus [9]) [%] | Activity [10] | Activity [11] | Activity [12] | Activity [13] | inhibition at 6 µg/mL (Vaccinia virus [14]) [%] | inhibition at 3 µg/mL (Vaccinia virus [15]) [%] | inhibition at 100 µg/mL (Vaccinia virus [16]) [%] | Activity (Vaccinia virus [17]) | Activity [18] | Activity (Sus scrofa) | Activity (Human alphaherpesvirus 1 [19])
Nc1ncn(Cc2cccc(C(F)(F)F)c2)c2ncnc1-2 | 68.2 |  |  |  |  |  |  |  |  |  |  |  |  |  |  |  |  |  |  | 
Cc1cccc(Cn2cnc(N)c3ncnc2-3)c1 | 83.6 | Toxic | 9 | 0 | 0 | 0 | 0 | 0 | 0 |  |  |  |  |  |  |  |  |  |  | 
Cc1ccc(Cn2cnc(N)c3ncnc2-3)cc1C | 79 | Toxic |  |  | 42 | 0 |  |  | 0 | Toxic | Toxic | Toxic | Toxic | 0 | 0 |  |  |  |  | 
Nc1ncn(Cc2cccc(Cl)c2)c2ncnc1-2 | 7.7 |  | 45 | 0 | 0 | 0 | 37 | 16 | 0 |  |  |  |  | 0 |  | 100 |  |  |  | 
Nc1ncn(Cc2ccccc2Cl)c2ncnc1-2 | 770 | Toxic | 100 | 100 | 42 | 0 | 100 | 0 | 0 |  |  |  |  | 0 | 0 |  |  |  |  | 
Nc1ncn(CC2CCCCC2)c2ncnc1-2 | 8.65 |  | 0 | 0 | 0 | 0 | 7 | 0 | 0 |  |  |  |  |  |  |  |  |  |  | 
CC(C)CCn1cnc(N)c2ncnc1-2 | 974 |  | 27 | 0 | 0 | 0 | 7 | 7 | 0 |  |  |  |  | 0 |  | 8 |  |  |  | 
Cc1ccccc1Cn1cnc(N)c2ncnc1-2 | 836 | Toxic | 30 | 0 | 0 | 0 | 0 | 0 | 0 |  |  |  |  |  |  |  |  |  |  | 
CCn1cnc(N)c2ncnc1-2 [3-ETHYLADENINE] | > 1230 |  | 0 | 0 | 0 | 0 | 0 | 0 | 0 |  |  |  |  | 0 |  | 0 |  |  |  | 
Cc1ccc(Cn2cnc(N)c3ncnc2-3)cc1 | 83.6 | Toxic | 0 | 0 | 0 | 0 | 10 | 8 | 0 |  |  |  |  |  |  |  |  |  |  | 
Nc1ncn(Cc2ccc(Cl)cc2Cl)c2ncnc1-2 | 680 | Toxic |  | 20 | 0 | 0 |  |  | 0 | Toxic |  | Toxic | Toxic | 0 |  |  |  |  |  | 
Nc1ncn(Cc2ccccc2)c2ncnc1-2 [3-BENZYLADENINE] | 8.88 |  | 0 | 0 | 0 | 0 | 3 | 0 | 0 |  |  |  |  |  |  | 3 |  |  |  | 
CCCCn1cnc(N)c2ncnc1-2 [3-BUTYLADENINE] | 105 |  | 0 | 0 | 0 | 0 | 0 | 0 | 0 |  |  |  |  |  |  | 1 |  |  |  | 
CCCCCn1cnc(N)c2ncnc1-2 | 2.44 |  | 3 | 0 | 0 | 0 | 72 | 35 | 33 |  |  |  |  |  |  | 96 |  |  |  | 
Nc1ncn(Cc2ccc(Cl)c(Cl)c2)c2ncnc1-2 | 6.8 | Toxic |  | 27 | 0 | 0 |  |  | 100 | Toxic |  | Toxic | Toxic | 87 | 47 |  |  |  |  | 
Nc1ncn(Cc2ccc(Cl)cc2)c2ncnc1-2 | 77 | Toxic | 15 | 0 | 0 | 0 | 100 | 70 | 51 |  |  |  |  |  |  |  |  |  |  | 
CCCn1cnc(N)c2ncnc1-2 [3-PROPYLADENINE] | 1130 |  | 0 | 0 | 0 | 0 | 0 | 0 | 0 |  |  |  |  | 0 |  | 0 |  |  |  | 
CCCCCCn1cnc(N)c2ncnc1-2 | 4.56 | Toxic | 16 | 0 | 0 | 0 | 100 | 77 | 27 |  |  |  |  |  |  |  |  |  |  | 
Nc1ncn(Cc2ccco2)c2ncnc1-2 |  |  | 0 | 0 | 0 | 0 | 0 | 0 |  |  |  |  |  |  |  | 0 |  |  |  | 
Nc1ncn(Cc2ccccc2Br)c2ncnc1-2 | 658 | Toxic | 100 | 100 | 100 | 71 | 100 | 100 | 34 |  |  |  |  | 0 | 0 |  | inactive | inactive | Toxic | inactive
